Measurements: PMC4527612 (Journal of inorganic biochemistry, 2014)
Where two headings read alike, the source gives them in different places. Marks after values point to notes of the source that are not given here.

How the values were obtained:
HeLa (cervix carcinoma) = test: Dark cytotoxicity, Trypan blue exclusion test; assay type: cell-based, human; conditions: read-out: IC50 (μM) ± S.E.M. HeLa, 48 h incubation
Summary of the method: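 HeLa cells were grown in DMEM with 10% FBS, 2 mM L-glutamine and penicillin/streptomycin at 37 °C. They were seeded at 0.5 × 10^6/mL in glass vials, given 24 h, then exposed for 48 h in the dark to test compound in distilled water at various concentrations. Cells were trypsinised, stained 5–15 min with 0.4% Trypan blue and counted by hemocytometer. […] IC50 was derived from at least three experiments, mean ± S.E.M.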

[1] = tested on: KCL-22 (chronic myeloid leukemia in blast crisis); conditions: read-out: IC50 (μM) ± S.E.M. KCL-22, dark; cited from earlier work
[2] = tested on: KCL-22 (chronic myeloid leukemia in blast crisis); test: Dark cytotoxicity, Trypan blue exclusion test; assay type: cell-based, human
[3] = tested on: human normal leukocytes (HNL); test: Cytotoxicity on normal cells, trypan blue exclusion assay; assay type: cell-based
KCL-22 cell line [4] = test: Comet assay; assay type: cell-based, human; conditions: for % DNA in tail, Mean ± S.E.M. / % DNA in tail, Median / L/H, Mean ± S.E.M. / L/H, Median / OTM, Mean ± S.E.M. / OTM, Median: KCL-22
Summary of the method: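 KCL-22 cells were treated 24 h after seeding for 2 h at three concentrations of test compound, with untreated cells as control. Cells were embedded in 0.5% low-melting agarose on slides precoated with 1% agarose and lysed 1 h at 4 °C (2.5 M NaCl, 100 mM EDTA, 10 mM Tris, 1% Triton X-100, pH 10). DNA was unwound 40 min (300 mM NaOH, 1 mM EDTA, pH >13), then electrophoresed at 4 °C for 25 min at 25 V, 300 mA. Slides were neutralised with 0.4 M Tris pH 7.5, stained with 20 μg/mL ethidium bromide, and ≥150 cells scored (50 per triplicate slide). Analysis was by Mann–Whitney test.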

KCL-22 cell line [5] = test: Flow cytometric cell cycle analysis; assay type: cell-based, human
Summary of the method: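 KCL-22 cells were exposed 24 h after seeding to three concentrations of test compound for 48 h. About 10^6 cells were fixed by dropwise addition of cold 70% ethanol on vortex, held overnight at 4 °C, and stored at −20 °C for up to a week. Cells were then washed twice in PBS and stained 30 min with 0.1 mg/mL RNase and 0.05 mg/mL propidium iodide. DNA content was read by flow cytometry, with doublets excluded by FSC/SSC. Phases were fitted with the Dean–Jett–Fox model.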

[6] = Lipophilicity by thin-layer chromatographic retention factor Rf; assay type: physicochemical; conditions: silica, 1:1:8 KNO3-saturated H2O:H2O:CH3CN
[7] = tested on: HeLa, HEP-3B, LN-308, MCF-7 and KCL-22 human cancer cell lines; test: Dose-dependent cytotoxicity curves in five cancer cell lines; assay type: cell-based; conditions: Fig. 3
HeLa cell line = test: Cytokinesis block micronucleus
KCL-22 cells [8] = test: Photo-induced cytotoxicity, vital dye exclusion test; assay type: cell-based, human
Summary of the method: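 After 24 h in glass vials, KCL-22 cells were preincubated 30 min with free-base porphyrin (distilled water) at various concentrations. They were then irradiated 25 min with a tungsten lamp (30 mW/cm2, 28,000 lx) through a 600–900 nm glass filter and incubated a further 48 h. Viable cells were counted by vital dye exclusion. Controls were dark-kept treated cultures and illuminated untreated cultures; Chlorin e6 was the positive control. IC50 came from dose–response curves, mean ± S.E.M.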

KCL-22 cells [9] = test: Dark toxicity of photosensitizers, vital dye exclusion test; assay type: cell-based, human; conditions: for IC50: read-out: IC50 (μM) ± S.E.M. Under dark
Summary of the method: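 KCL-22 cells were grown in RPMI-1640 with 10% FBS, 2 mM L-glutamine and penicillin/streptomycin at 37 °C, then seeded in glass vials for 24 h. Free-base porphyrin in distilled water was added at various concentrations, and cells were kept in the dark without illumination for 48 h. Viable cells were counted by vital dye exclusion, with viability as % of intact control. IC50 came from dose–response curves, mean ± S.E.M. of at least three experiments.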

KCL-22 cells [10] = conditions: read-out: IC50 (μM) ± S.E.M. Photo-induced; KCL-22, illumination; cited from earlier work
KCL-22 cells [11] = conditions: read-out: IC50 (μM) ± S.E.M. Under dark; KCL-22, dark; cited from earlier work

Compound: 5,10,15,20-tetra(4′-N-allylpyridyl)porphinato Ag(II) tetranitrate [AgTAll4PyP]
- IC50 (HeLa (cervix carcinoma)): 26 ± 2.4 µM
- IC50 [1]: 2.5 ± 1.1 µM

Compound: C=CC[n+]1ccc(-c2c3nc(c(-c4cc[n+](CC=C)cc4)c4ccc([n-]4)c(-c4ccc(OCCCCCCCCCCCCCCCC)c(OC)c4)c4nc(c(-c5cc[n+](CC=C)cc5)c5ccc2[n-]5)C=C4)C=C3)cc1.O=[N+]([O-])[O-].O=[N+]([O-])[O-].O=[N+]([O-])[O-].[Ag+2] [AgTriAll4PyMVanC16P, 5-Mono(3′-methoxy-4′-hexadecyloxyphenyl)-10,15,20-tri(4′-N-allylpyridyl) porphinato Ag(II) trinitrate]
- fold enhancement of cytotoxicity on metallation of H2TriAll4PyMVanC16P ([2]; KCL-22, dark): 5 fold
- toxicity on normal cells (HNL) as compared to cisplatin ([3]; HNL, trypan blue exclusion): significantly less toxic
- toxicity towards cancer (KCL-22) versus normal (HNL) cells ([3]; although not significant): higher towards cancer versus normal cells
- % DNA in tail, Mean ± S.E.M. (KCL-22 cell line [4]; concentration IC50, 2 h): 9.36 ± 0.68%
- % DNA in tail, Median (KCL-22 cell line [4]; concentration IC50, 2 h): 7.14 ^* %
- L/H, Mean ± S.E.M. (KCL-22 cell line [4]; concentration IC50, 2 h): 1.34 ± 0.01
- L/H, Median (KCL-22 cell line [4]; concentration IC50, 2 h): 1.32 ^*
- OTM, Mean ± S.E.M. (KCL-22 cell line [4]; concentration IC50, 2 h): 5.63 ± 0.42
- OTM, Median (KCL-22 cell line [4]; concentration IC50, 2 h): 4.12 ^*
- % DNA in tail, Mean ± S.E.M. (KCL-22 cell line [4]; concentration IC50/5, 2 h): 3.10 ± 0.20%
- % DNA in tail, Median (KCL-22 cell line [4]; concentration IC50/5, 2 h): 3.11 ^* %
- L/H, Mean ± S.E.M. (KCL-22 cell line [4]; concentration IC50/5, 2 h): 1.12 ± 0.01
- L/H, Median (KCL-22 cell line [4]; concentration IC50/5, 2 h): 1.12 ^*
- OTM, Mean ± S.E.M. (KCL-22 cell line [4]; concentration IC50/5, 2 h): 1.42 ± 0.08
- OTM, Median (KCL-22 cell line [4]; concentration IC50/5, 2 h): 1.14 ^*
- % DNA in tail, Mean ± S.E.M. (KCL-22 cell line [4]; concentration IC50/20, 2 h): 1.74 ± 0.14%
- % DNA in tail, Median (KCL-22 cell line [4]; concentration IC50/20, 2 h): 1.74%
- L/H, Mean ± S.E.M. (KCL-22 cell line [4]; concentration IC50/20, 2 h): 1.08 ± 0.00
- L/H, Median (KCL-22 cell line [4]; concentration IC50/20, 2 h): 1.07
- OTM, Mean ± S.E.M. (KCL-22 cell line [4]; concentration IC50/20, 2 h): 0.93 ± 0.06
- OTM, Median (KCL-22 cell line [4]; concentration IC50/20, 2 h): 0.58
- DNA damage (Comet assay) (KCL-22 cell line [4]; concentrations IC50/5 and IC50, KCL-22, 2 h after application): induce the breakage of DNA molecule
- DNA damage (Comet assay) (KCL-22 cell line [4]; low (IC50/20) concentration, KCL-22, 2 h): no effect
- number of cells in G2 phase (KCL-22 cell line [5]; KCL-22, 48 h): not changed
- S-phase cell number (KCL-22 cell line [5]; KCL-22, IC50/2, IC50, IC60, 48 h): significantly increased
- cells in G1 phase (KCL-22 cell line [5]; KCL-22, IC50 or IC60 concentration, 48 h): statistically significant reduction
- lipophilicity, TLC retention factor Rf, compared to tetracationic analog [6]: gained significantly in lipophilicity
- concentration at which toxicity starts [7]: ~ 1 μM
- MN (micronucleus) formation in binucleate cells (HeLa cell line; all concentrations applied, from IC50/5 to IC60, HeLa): did not induce MN formation
- CBPI (cytokinesis block proliferation index) (HeLa cell line; concentration IC50, HeLa): 1.33 ± 0.002
- CBPI, % of negative control (HeLa cell line; concentration IC50, HeLa): 91%
- CBPI, % of negative control (HeLa cell line; concentration IC50/2, HeLa): 94%
- CBPI (cytokinesis block proliferation index) (HeLa cell line; concentration IC50/2, HeLa, listed as Ag porphyrin): 1.37 ± 0.004
- CBPI (cytokinesis block proliferation index) (HeLa cell line; concentration IC50/2, HeLa, listed as Amphiphilic Ag porphyrin): no effect
- CBPI, % of negative control (HeLa cell line; concentration IC50/5, HeLa): 97%
- CBPI (cytokinesis block proliferation index) (HeLa cell line; concentration IC50/5, HeLa, listed as Ag porphyrin): 1.42 ± 0.034
- CBPI (cytokinesis block proliferation index) (HeLa cell line; concentration IC50/5, HeLa, listed as Amphiphilic Ag porphyrin): no effect
- CBPI (cytokinesis block proliferation index) (HeLa cell line; concentration IC60, HeLa): 1.20 ± 0.002
- CBPI, % of negative control (HeLa cell line; concentration IC60, HeLa): 82%

Compound: C=CC[n+]1ccc(-c2c3nc(c(-c4cc[n+](CC=C)cc4)c4ccc([nH]4)c(-c4ccc(OCCCCCCCCCCCCCCCC)c(OC)c4)c4nc(c(-c5cc[n+](CC=C)cc5)c5ccc2[nH]5)C=C4)C=C3)cc1.[Br-].[Br-].[Br-] [H2TriAll4PyMVanC16P, 5-Mono(3′-methoxy-4′-hexadecyloxyphenyl)-10,15,20-tri(4′-N-allylpyridyl) porphine tribromide]
- fold by which IC50 upon illumination is lower than IC50 under the dark (KCL-22 cells [8]; KCL-22): more than 35 fold
- fold more phototoxic than Chlorin e6 (KCL-22 cells [8]; KCL-22, illumination): 5 fold
- fold increase in cytotoxicity over tetracationic analog H2TAll4PyP (KCL-22 cells [9]; KCL-22, dark): more than 60 fold
- IC50 (KCL-22 cells [9]; KCL-22, dark, 48 h): 25 ± 2 µM
- lipophilicity, TLC retention factor Rf, compared to tetracationic analog [6]: gained dramatically in lipophilicity

Compound: N.N.[Cl][Pt][Cl] [Cisplatin, cisplatin, reference compound]
- concentration at which toxicity starts [7]: ~ 0.2 μM

Compound: O=[N+]([O-])[O-].[Ag+] [Silver nitrate]
- toxicity on KCL-22 cell line ([2]; at up to 20 μM concentration, data not shown): no toxicity

Compound: C=Cc1c(C)c2cc3nc(c(CC(=O)O)c4[nH]c(cc5nc(cc1[nH]2)C(C)=C5CC)c(C)c4C(=O)O)[C@@H](CCC(=O)O)[C@@H]3C [Chlorin e6, reference compound]
- IC50 (KCL-22 cells [8]; Homo sapiens, KCL-22, read-out: IC50 (μM) ± S.E.M. Photo-induced): 4 ± 0.2 µM
- IC50 (KCL-22 cells [9]; Homo sapiens, KCL-22, 48 h): > 50 µM

Compound: C=CC[n+]1ccc(-c2c3nc(c(-c4cc[n+](CC=C)cc4)c4ccc([nH]4)c(-c4cc[n+](CC=C)cc4)c4nc(c(-c5cc[n+](CC=C)cc5)c5ccc2[nH]5)C=C4)C=C3)cc1 [H2TAll4PyP, 5,10,15,20-tetra(4′-N-allylpyridyl)porphyrin tetrabromide]
- IC50 (KCL-22 cells [10]): 50 µM
- IC50 (KCL-22 cells [11]): > 1600 µM
